# Assay results published in ChEMBL document CHEMBL1123513, “Role of the C-terminal carboxylate in angiotensin II activity: alcohol, ketone, and ester analogues of angiotensin II” (1986).
# Square brackets hold non-standard residues; d marks the D form. Peptide text beside a SMILES is read from it. * marks the point of attachment. αMeF = C[C@](N)(Cc1ccccc1)C(=O)O; Phe(ol) = N[C@H](CO)Cc1ccccc1; X1 = CC(=O)[C@H](Cc1ccccc1)N*
# Assays:
# Rattus norvegicus [1] = species on record: Rattus norvegicus; test: Compound was tested for oxytocic response in rat; format: functional
# Rattus norvegicus [2] = species on record: Rattus norvegicus; test: Compound was tested for pressor response in rat; format: functional
# How it was run: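 Urethane-anesthetized male Zivic-Miller rats; blood pressure recorded from the cannulated left femoral artery via a linear core transducer. Peptides were injected into the cannulated right jugular vein with an automatic dispensing syringe. An AII dose-response curve was run before and after each analogue, so each animal served as its own control. Dose-response data are given as mean ± SEM, with the number of animals stated.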
Compound,Activity (Rattus norvegicus [1]),Activity (Rattus norvegicus [2])
CC(=O)N[C@@H](CC(N)=O)C(=O)N[C@@H](CCCN=C(N)N)C(=O)N[C@H](C(=O)N[C@@H](Cc1ccc(O)cc1)C(=O)N[C@H](C(=O)N[C@@H](Cc1c[nH]cn1)C(=O)N1CCC[C@H]1C(=O)N[C@@H](Cc1ccccc1)C(C)=O)C(C)C)C(C)C (Ac-NRVYVHP-X1),0.4%,0.03%
COC(=O)[C@H](Cc1ccccc1)NC(=O)[C@@H]1CCCN1C(=O)[C@H](Cc1c[nH]cn1)NC(=O)[C@@H](NC(=O)[C@H](Cc1ccc(O)cc1)NC(=O)[C@@H](NC(=O)[C@H](CCCN=C(N)N)NC(=O)[C@H](CC(N)=O)NC(C)=O)C(C)C)C(C)C (Ac-NRVYVHPF-OMe),20%,13%
CC(=O)N[C@@H](CC(N)=O)C(=O)N[C@@H](CCCN=C(N)N)C(=O)N[C@H](C(=O)N[C@@H](Cc1ccc(O)cc1)C(=O)N[C@H](C(=O)N[C@@H](Cc1c[nH]cn1)C(=O)N1CCC[C@H]1C(=O)N[C@H](CO)Cc1ccccc1)C(C)C)C(C)C (Ac-NRVYVHP[Phe(ol)]),0.09%,0.001%
COC(=O)[C@](C)(Cc1ccccc1)NC(=O)[C@@H]1CCCN1C(=O)[C@H](Cc1c[nH]cn1)NC(=O)[C@@H](NC(=O)[C@H](Cc1ccc(O)cc1)NC(=O)[C@@H](NC(=O)[C@H](CCCN=C(N)N)NC(=O)[C@H](CC(N)=O)NC(C)=O)C(C)C)C(C)C (Ac-NRVYVHP[αMeF]-OMe),0.002%,0.001%
H-NRVYVHPF-OH [ANGIOTENSIN AMIDE],100%,100%
